Where a chain is given by its changes, count along the chain named.
Tests used:
[1] = target: T1, Retinoic acid receptor alpha (Homo sapiens, UniProt P10276); test: Transcriptional activation of Retinoic acid receptor RAR alpha;NA=not active; set-up: species or system Cercopithecidae
T1 sequence (P10276 whole entry): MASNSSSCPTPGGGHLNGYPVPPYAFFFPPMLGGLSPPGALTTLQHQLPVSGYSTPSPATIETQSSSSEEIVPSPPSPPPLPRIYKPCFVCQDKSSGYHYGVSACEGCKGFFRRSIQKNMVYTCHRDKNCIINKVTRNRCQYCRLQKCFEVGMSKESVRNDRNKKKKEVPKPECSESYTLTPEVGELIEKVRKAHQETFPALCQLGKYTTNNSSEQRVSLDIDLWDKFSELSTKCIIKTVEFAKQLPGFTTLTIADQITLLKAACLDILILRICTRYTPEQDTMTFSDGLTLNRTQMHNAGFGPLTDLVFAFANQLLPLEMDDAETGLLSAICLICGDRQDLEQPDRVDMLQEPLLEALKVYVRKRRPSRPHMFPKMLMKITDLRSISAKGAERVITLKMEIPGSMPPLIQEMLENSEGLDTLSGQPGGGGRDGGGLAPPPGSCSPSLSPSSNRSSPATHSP
Procedure, shortened: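 CV-1 cells transiently cotransfected with the receptor construct and a reporter gene, with induced transcription measured. Activity is normalized to all-trans RA. EC50 is the concentration giving 50% of maximal observed response, from a single experiment in triplicate.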

[2] = target: T2, Retinoic acid receptor RXR-alpha (Mus musculus, UniProt P28700); test: Dissociation constant for binding to Retinoid X receptor alpha
T2 sequence (P28700 whole entry): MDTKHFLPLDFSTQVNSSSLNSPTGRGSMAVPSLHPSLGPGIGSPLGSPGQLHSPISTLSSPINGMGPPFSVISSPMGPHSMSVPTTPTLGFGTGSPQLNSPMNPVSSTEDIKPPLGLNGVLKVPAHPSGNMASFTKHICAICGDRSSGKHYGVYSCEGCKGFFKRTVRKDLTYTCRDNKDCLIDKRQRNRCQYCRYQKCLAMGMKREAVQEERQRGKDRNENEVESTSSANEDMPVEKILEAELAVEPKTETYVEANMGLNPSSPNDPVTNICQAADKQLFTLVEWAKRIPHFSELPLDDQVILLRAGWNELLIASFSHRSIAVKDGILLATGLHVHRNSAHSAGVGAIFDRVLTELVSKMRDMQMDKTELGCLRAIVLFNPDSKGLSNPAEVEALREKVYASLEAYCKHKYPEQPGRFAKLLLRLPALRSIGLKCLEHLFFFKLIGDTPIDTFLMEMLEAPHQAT

[3] = target: T3, Retinoic acid receptor RXR-gamma (Homo sapiens, UniProt P48443); test: Transcriptional activation of Retinoid X receptor RXR gamma; set-up: species or system Cercopithecidae
T3 sequence (P48443 whole entry): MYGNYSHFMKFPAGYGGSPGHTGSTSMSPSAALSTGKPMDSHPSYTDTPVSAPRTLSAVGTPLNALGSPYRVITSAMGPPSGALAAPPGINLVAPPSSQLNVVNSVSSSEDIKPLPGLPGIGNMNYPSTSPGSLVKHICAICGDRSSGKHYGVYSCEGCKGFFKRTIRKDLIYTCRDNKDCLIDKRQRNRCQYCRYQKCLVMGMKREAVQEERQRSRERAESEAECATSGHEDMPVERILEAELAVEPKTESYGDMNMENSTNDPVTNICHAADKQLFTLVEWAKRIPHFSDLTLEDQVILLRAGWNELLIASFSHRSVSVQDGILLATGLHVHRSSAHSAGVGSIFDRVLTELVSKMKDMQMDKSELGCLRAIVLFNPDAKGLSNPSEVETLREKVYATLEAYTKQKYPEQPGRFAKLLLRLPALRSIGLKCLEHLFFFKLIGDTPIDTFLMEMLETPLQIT
Procedure, shortened: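 CV-1 cells transiently cotransfected with the receptor construct and a reporter gene, with induced transcription measured. Activity is normalized to all-trans RA.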

[4] = target: T4, Retinoic acid receptor alpha (Mus musculus, UniProt P11416); test: Dissociation constant for binding to Retinoic acid receptor alpha; type: single protein
T4 sequence (P11416 whole entry): T1 sequence (P10276 whole entry) with T43S, E150D, V169A, R347K, P427S, G431T, N453H, H460Q
Procedure, shortened: (§1)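 Competitive binding assays against each receptor subtype, with Kd values taken from competition.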

[5] = target: T5, Retinoic acid receptor RXR-gamma (Mus musculus, UniProt P28705); test: Dissociation constant for binding to Retinoid X receptor gamma; procedure, shortened: as §1
T5 sequence (P28705 whole entry): T3 sequence (P48443 whole entry) with A13T, Y15F, A31V, S34P, T228S, G230S, M258V, T450S

## Cc1cc2c(cc1Sc1ccc(C(=O)O)cn1)C(C)(C)CCC2(C)C
[1]
  EC50: Not Active
[2]
  Kd: 0.032 µM
[3]
  EC50: 0.042 µM

## Cc1cc2c(cc1Sc1ncc(C(=O)O)s1)C(C)(C)CCC2(C)C
[4]
  Kd: 1 µM
[5]
  Kd: 1 µM
[1]
  EC50: Not Active
[2]
  Kd: 1 µM
[3]
  EC50: 1.9 µM

## Cc1cc2c(cc1S(=O)(=O)c1ccc(C(=O)O)cc1)C(C)(C)CCC2(C)C
[4]
  Kd: > 10 µM
[5]
  Kd: 3.99 µM
[1]
  EC50: Not Active
[2]
  Kd: 2.52 µM

## Cc1cc2c(cc1Sc1ccc(C(=O)O)cc1)C(C)(C)CCC2(C)C
[4]
  Kd: > 10 µM
[1]
  EC50: Not Active
[2]
  Kd: 0.296 µM
[3]
  EC50: 0.28 µM

## CC1(C)CCC(C)(C)c2cc(Sc3ccc(C(=O)O)cc3)ccc21
[4]
  Kd: 4.08 µM
[1]
  EC50: Not Active
[2]
  Kd: 3.87 µM

## Cc1cc2c(cc1[S+]([O-])c1ccc(C(=O)O)cc1)C(C)(C)CCC2(C)C (centres undefined)
[4]
  Kd: > 10 µM
[5]
  Kd: > 10 µM
[1]
  EC50: Not Active
[2]
  Kd: > 10 µM
[3]
  EC50: 1.6 µM

From ChEMBL document CHEMBL1129630, “Synthesis and structure-activity relationships of retinoid X receptor selective diaryl sulfide analogs of retinoic acid” (J Med Chem, 1996)
